In brackets after ≈: the same amount, converted by molar mass. Activity calls are given as the source filed them. The calls are words filed in the database; no cut-off is given here.
Assays:
[1] = tested on: Rhizoctonia solani; assay: In vivo antifungal activity against Rhizoctonia solani infected rice seedlings assessed as control of rice sheath blight disease development at 125 ug/ml treated 1 day before spore inoculation measured 3-7 days after inoculation; assay type: functional
In short: (§1)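 Potted seedlings sprayed to runoff with material dissolved in MeOH and diluted in 0.025% Tween 20 (5% MeOH); controls got the Tween/MeOH solution alone. Inoculated with spores or mycelial suspension 1 day later. Infected leaf or sheath area rated 3–7 days after inoculation; % control = 100(A−B)/A. Randomized complete block design, three replicates, run in duplicate; Tukey HSD.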

[2] = tested on: Botrytis cinerea; assay: In vivo antifungal activity against Botryotinia fuckeliana infected in tomato seedlings assessed as control of tomato gray mold disease development at 250 ug/ml treated 1 day before spore inoculation measured 3-7 days after inoculation; assay type: functional; in short: as §1
[3] = tested on: Botrytis cinerea; assay: In vivo antifungal activity against Botryotinia fuckeliana infected in tomato seedlings assessed as control of tomato gray mold disease development at 500 ug/ml treated 1 day before spore inoculation measured 3-7 days after inoculation; assay type: functional; in short: as §1
[4] = tested on: Rhizoctonia solani; assay: In vivo antifungal activity against Rhizoctonia solani infected rice seedlings assessed as control of rice sheath blight disease development at 250 ug/ml treated 1 day before spore inoculation measured 3-7 days after inoculation; assay type: functional; in short: as §1
[5] = tested on: Rhizoctonia solani; assay: In vivo antifungal activity against Rhizoctonia solani infected rice seedlings assessed as control of rice sheath blight disease development at 500 ug/ml treated 1 day before spore inoculation measured 3-7 days after inoculation; assay type: functional; in short: as §1
[6] = tested on: Pyricularia oryzae; assay: In vivo antifungal activity against Magnaporthe oryzae infected rice seedlings assessed as control of rice blast disease development at 125 ug/ml treated 1 day before spore inoculation measured 3-7 days after inoculation; assay type: functional; in short: as §1
[7] = tested on: Pyricularia oryzae; assay: In vivo antifungal activity against Magnaporthe oryzae infected rice seedlings assessed as control of rice blast disease development at 250 ug/ml treated 1 day before spore inoculation measured 3-7 days after inoculation; assay type: functional; in short: as §1
[8] = tested on: Pyricularia oryzae; assay: In vivo antifungal activity against Magnaporthe oryzae infected rice seedlings assessed as control of rice blast disease development at 500 ug/ml treated 1 day before spore inoculation measured 3-7 days after inoculation; assay type: functional; in short: as §1
[9] = tested on: Puccinia recondita; assay: In vivo antifungal activity against Puccinia recondita infected wheat seedlings assessed as reduction in wheat leaf rust disease symptoms development at 50 to 300 ug/ml treated 1 day before spore inoculation measured 7 days after inoculation; assay type: functional, organism-based; in short: as §1
[10] = tested on: Phytophthora infestans; assay: In vivo antifungal activity against Phytophthora infestans zoospores infected tomato seedlings assessed as control of tomato late blight disease development at 3.9 ug/ml treated 1 day before spore inoculation measured 3 days after inoculation; assay type: functional; in short: as §1
[11] = tested on: Phytophthora infestans; assay: In vivo antifungal activity against Phytophthora infestans zoospores infected tomato seedlings assessed as control of tomato late blight disease development treated 1 day before spore inoculation measured 3 days after inoculation; assay type: functional, organism-based; in short: as §1
[12] = tested on: Phytophthora infestans; assay: Antifungal activity against Phytophthora infestans assessed as inhibition of radial mycelial growth at 11.11 to 900 ug/ml incubated at 20 degC for 5 to 7 days by poison plate assay; assay type: functional
In short: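 Poison-plate assay: material in MeOH added 1:100 to V8-agar at 50 °C, 2 mL per well of six-well plates, centre-inoculated with a 5 mm plug from the colony margin. Incubated at 20 °C until control growth reached the edge. Controls were 1% MeOH. Read as % inhibition of radial growth. Two runs, four replicates each. IC50 by probit.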

[13] = tested on: Phytophthora infestans; assay: Antifungal activity against Phytophthora infestans assessed as inhibition of zoospore germination incubated in the dark at 20 degC for 24 hr by light microscopy; assay type: functional, organism-based
In short: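 Zoospores released by chilling sporangia 1 h at 4 °C, then filtered to remove sporangia. Test solution in MeOH mixed 1:100 with the suspension (1% MeOH control), loaded onto hole-slide glasses and kept humid at 20 °C for 24 h in the dark. Germinated cells counted per hole by light microscope. Experiment repeated, mean ± SD.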

[14] = tested on: Phytophthora infestans; assay: Antifungal activity against Phytophthora infestans assessed as inhibition of sporangium germination incubated at 20 degC for 24 hr by light microscopy; assay type: functional, organism-based
In short: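 Sporangium germination: compounds serially diluted in MeOH (12500 to 391 μg/mL as stock series), sporangia incubated 24 h at 20 °C. About 100 sporangia per replicate scored for germination by light microscope. Experiment repeated, mean ± SD. IC50 by probit.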

[15] = tested on: Bursaphelenchus xylophilus; assay: Nematicidal activity against second juvenile stage (J2) of Bursaphelenchus xylophilus assessed as mortality at >0.33 ug/ml after 2 days by microtiter plate assay method (Beneficial crop Pine); assay type: functional
In short: (§2)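 Pine wood nematodes reared on B. cinerea mycelia on PDA for 7 days at 28 °C. J2s collected in 0.01% Triton X-100 water and tested in microtiter plates. Compounds in DMSO or MeOH, solvent ≤1%; solvent-only controls. Concentrations 0.004–1 μg/mL. Mortality Abbott-corrected; LC50 by probit. Two runs, three replicates each.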

[16] = tested on: Bursaphelenchus xylophilus; assay: Nematicidal activity against second juvenile stage (J2) of Bursaphelenchus xylophilus assessed as mortality after 2 days by microtiter plate assay method (Beneficial crop Pine); assay type: functional; settings: 48 h; in short: as §2
[17] = tested on: Colletotrichum coccodes; assay: In vivo antifungal activity against Colletotrichum coccodes infected red pepper seedlings assessed as control of red pepper anthracnose development at 125 ug/ml treated 1 day before spore inoculation measured 3-7 days after inoculation; assay type: functional; in short: as §1
[18] = tested on: Colletotrichum coccodes; assay: In vivo antifungal activity against Colletotrichum coccodes infected red pepper seedlings assessed as control of red pepper anthracnose development at 250 ug/ml treated 1 day before spore inoculation measured 3-7 days after inoculation; assay type: functional; in short: as §1
[19] = tested on: Colletotrichum coccodes; assay: In vivo antifungal activity against Colletotrichum coccodes infected red pepper seedlings assessed as control of red pepper anthracnose development at 500 ug/ml treated 1 day before spore inoculation measured 3-7 days after inoculation; assay type: functional; in short: as §1
[20] = tested on: Blumeria hordei; assay: In vivo antifungal activity against Blumeria graminis f. sp. hordei infected barley seedlings assessed as control of barley powdery mildew disease development at 125 ug/ml treated 1 day before spore inoculation measured 3-7 days after inoculation; assay type: functional; in short: as §1
[21] = tested on: Blumeria hordei; assay: In vivo antifungal activity against Blumeria graminis f. sp. hordei infected barley seedlings assessed as control of barley powdery mildew disease development at 250 ug/ml treated 1 day before spore inoculation measured 3-7 days after inoculation; assay type: functional; in short: as §1
[22] = tested on: Blumeria hordei; assay: In vivo antifungal activity against Blumeria graminis f. sp. hordei infected barley seedlings assessed as control of barley powdery mildew disease development at 500 ug/ml treated 1 day before spore inoculation measured 3-7 days after inoculation; assay type: functional; in short: as §1
[23] = tested on: Botrytis cinerea; assay: In vivo antifungal activity against Botryotinia fuckeliana infected in tomato seedlings assessed as control of tomato gray mold disease development at 125 ug/ml treated 1 day before spore inoculation measured 3-7 days after inoculation; assay type: functional; in short: as §1
[24] = tested on: Meloidogyne incognita; assay: Nematicidal activity against second juvenile stage (J2) of Meloidogyne incognita (root-knot nematode) assessed as mortality incubated in the dark at 28 degC after 3 days by light microscopy (benficial crop Tomato); assay type: functional; settings: 72 h
In short: (§3)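 M. incognita eggs taken from infected tomato roots with hypochlorite and J2s hatched in Baermann funnels at 28 °C. J2s from the first 3 days kept in 0.01% Tween 20 water and used within 24 h. About 100 J2s per well; stock added 1:100 in DMSO or MeOH (≤1%). Plates kept shaking in the dark at 28 °C, scored by microscope at 1, 2 and 3 days. Mortality Abbott-corrected. Two runs, three replicates each.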

[25] = tested on: Meloidogyne incognita; assay: Nematicidal activity against second juvenile stage (J2) of Meloidogyne incognita (root-knot nematode) assessed as mortality incubated in the dark at 28 degC after 2 days by light microscopy (benficial crop Tomato); assay type: functional; settings: 48 h; in short: as §3
[26] = tested on: Caenorhabditis elegans; assay: Nematicidal activity against Caenorhabditis elegans assessed as mortality; assay type: functional
[27] = tested on: Meloidogyne incognita; assay: Nematicidal activity against second juvenile stage (J2) of Meloidogyne incognita (root-knot nematode) assessed as mortality incubated in the dark at 28 degC after 1 day by light microscopy (benficial crop Tomato); assay type: functional; settings: 24 h; in short: as §3
[28] = tested on: Puccinia recondita; assay: In vivo antifungal activity against Puccinia recondita infected wheat seedlings assessed as reduction in wheat leaf rust disease symptoms development at 125 ug/ml treated 1 day before spore inoculation measured 7 days after inoculation; assay type: functional; parameters: scale not given: the % may be the effect or the level left; in short: as §1
[29] = tested on: Puccinia recondita; assay: In vivo antifungal activity against Puccinia recondita infected wheat seedlings assessed as reduction in wheat leaf rust disease symptoms development at 250 ug/ml treated 1 day before spore inoculation measured 7 days after inoculation; assay type: functional; parameters: scale not given: the % may be the effect or the level left; in short: as §1
[30] = tested on: Puccinia recondita; assay: In vivo antifungal activity against Puccinia recondita infected wheat seedlings assessed as reduction in wheat leaf rust disease symptoms development at 500 ug/ml treated 1 day before spore inoculation measured 7 days after inoculation; assay type: functional; parameters: scale not given: the % may be the effect or the level left; in short: as §1
[31] = tested on: Meloidogyne incognita; assay: Nematicidal activity against second juvenile stage (J2) of Meloidogyne incognita (root-knot nematode) assessed as mortality at 11 ug/ml incubated in the dark at 28 degC within 2 hr by light microscopy (benficial crop Tomato); assay type: functional

| SMILES | Activity [1] | Activity [2] | Activity [3] | Activity [4] | Activity [5] | Activity [6] | Activity [7] | Activity [8] | Activity [11] | growth inhibition (GI) [12] | IC50 [13] | inhibition [13] | IC50 [14] | inhibition [14] | mortality [15] | LC50 [16] | Activity [18] | Activity [19] | Activity [20] | Activity [21] | further results |
| --- | --- | --- | --- | --- | --- | --- | --- | --- | --- | --- | --- | --- | --- | --- | --- | --- | --- | --- | --- | --- | --- |
| CCCCCC[C@H](O)CCC[C@H](O)[C@H]1CC[C@H]([C@H](O)CC[C@H](O)[C@@H]2CC[C@@H](CCCCCCCCCC3=C[C@H](C)OC3=O)O2)O1 (relative stereo) [SQUAMOSTATIN A] | 0% | 10% | 10% | 11.8% | 11.8% | 50% | 31.3% | 37.5% | Dose-dependent effect | 31% | 1.89 mg/L (≈ 2.96 µM) | Dose-dependent effect | 2.09 mg/L (≈ 3.27 µM) | Dose-dependent effect | 100% | 0.048 mg/L | 40% | 0% | 0% | 0% | Activity [9]: Active; Activity [10]: >70%; Activity [17]: 20%; Activity [22]: 0%; Activity [23]: 10% |
| CCCCCCCCCC[C@@H](O)[C@H]1CC[C@H]([C@H]2CC[C@H]([C@H](O)CCCCCCCCCC[C@@H](O)CC3=C[C@H](C)OC3=O)O2)O1 [REL-SQUAMOCIN-H] |  |  |  |  |  |  |  |  |  |  |  |  |  |  | 100% | 0.012 mg/L |  |  |  |  | LC50 [24]: 24.3 mg/L (≈ 39 µM); LC50 [25]: 71.2 mg/L (≈ 114 µM); LD100 [26]: 0.1 ppm; LC50 [27]: > 100 mg/L |
| CCCCCCCCCC[C@H](O)[C@H]1CC[C@H]([C@H]2CC[C@H]([C@H](O)CCCCCCCCCC[C@@H](O)CC3=C[C@H](C)OC3=O)O2)O1 (relative stereo) [REL-SQUAMOCIN-G] | 11.8% | 20% | 0% | 0% | 0% | 12.5% | 18.8% | 18.8% | Dose-dependent effect | 31% | 1.92 mg/L (≈ 3.08 µM) | Dose-dependent effect | 1.43 mg/L (≈ 2.3 µM) | Dose-dependent effect | 100% | 0.008 mg/L | 0% | 0% | 0% | 25% | LC50 [24]: 0.287 mg/L (≈ 0.461 µM); LC50 [25]: 0.339 mg/L (≈ 0.544 µM); Activity [28]: 0%; Activity [29]: 0%; Activity [30]: 0%; mortality at 11 µg/mL [31]: 100%; LC50 [27]: 0.864 mg/L (≈ 1.39 µM); Activity [22]: 0%; Activity [23]: 20% |

— ChEMBL document CHEMBL3044956, “Nematicidal and antifungal activities of annonaceous acetogenins from Annona squamosa against various plant pathogens” (J Agric Food Chem, 2011)
